≈ marks a conversion by molar mass, not a printed value.
Assays:
Proteus mirabilis = test: Antibacterial activity against Proteus mirabilis after 24 hrs by broth microdilution method; assay type: functional; conditions: Proteus mirabilis, 24 h; read-out: MIC
In short: (§1)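 Clinical isolates. Each dilution received 100 μl of 0.5 McFarland fresh culture. Solvent (DMSO), growth and standard controls were included. Tubes were incubated at 37 °C for 24 h. MIC is the highest dilution showing no turbidity. Tests were run in triplicate, with at least two repetitions.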

Klebsiella pneumoniae = test: Antibacterial activity against Klebsiella pneumoniae after 24 hrs by broth microdilution method; assay type: functional; conditions: Klebsiella pneumoniae, 24 h; read-out: MIC; in short: as §1
Escherichia coli = test: Antibacterial activity against Escherichia coli after 24 hrs by broth microdilution method; assay type: functional; conditions: Escherichia coli, 24 h; read-out: MIC; in short: as §1
HEL [1] = test: Cytotoxicity against VSV infected HEL cells by trypan blue exclusion method; assay type: cell-based; conditions: human, hel
In short: (§2)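 Uninfected confluent cultures were run in parallel with the infected cultures. Medium was replaced by 1 ml maintenance medium with serial compound concentrations; cell controls received no compound. Cultures were incubated at 37 °C. After 2 and 7 days, compound was withdrawn and viability was determined by trypan blue exclusion.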

HEL [2] = test: Cytotoxicity against acyclovir-sensitive Herpes simplex virus 1 KOS infected HEL cells by trypan blue exclusion method; assay type: cell-based; conditions: human; in short: as §2
HEL [3] = test: Cytotoxicity against Herpes simplex virus 1 KOS infected HEL cells by trypan blue exclusion method; assay type: cell-based; conditions: human, hel; in short: as §2
[4] = tested on: Vesicular stomatitis virus; test: Antiviral activity against VSV infected in HEL cells assessed as protection from virus-induced cytopathogenicity after 1 to 2 days by MTT assay; assay type: functional, organism-based
HEL [5] = test: Cytotoxicity against Vaccinia virus infected HEL cells by trypan blue exclusion method; assay type: cell-based; conditions: human, hel; in short: as §2
HEL [6] = test: Cytotoxicity against Herpes simplex virus 2 G infected HEL cells by trypan blue exclusion method; assay type: cell-based; conditions: human, hel; in short: as §2
Felid alphaherpesvirus 1 = test: Antiviral activity against Feline herpesvirus infected in cat CRFK cells assessed as protection from virus-induced cytopathogenicity by MTT assay; assay type: functional, organism-based; conditions: Felid alphaherpesvirus 1, CRFK
HeLa [7] = test: Cytotoxicity against Respiratory syncytial virus infected human HeLa cells by trypan blue exclusion method; assay type: cell-based; conditions: hela; in short: as §2
HeLa [8] = test: Cytotoxicity against VSV infected human HeLa cells by trypan blue exclusion method; assay type: cell-based; conditions: hela; in short: as §2
[9] = Cytotoxicity against Feline herpesvirus infected cat CRFK cells by trypan blue exclusion method; assay type: cell-based, Felis catus; conditions: crfk; in short: as §2
[10] = Cytotoxicity against Feline coronavirus infected cat CRFK cells by trypan blue exclusion method; assay type: cell-based, Felis catus; conditions: crfk; in short: as §2
Sindbis virus = test: Antiviral activity against Sindbis virus infected in african green monkey Vero cells assessed as protection from virus-induced cytopathogenicity after 2 to 3 days by MTT assay; assay type: functional, organism-based
Feline coronavirus = test: Antiviral activity against Feline coronavirus infected in cat CRFK cells assessed as protection from virus-induced cytopathogenicity by MTT assay; assay type: functional, organism-based; conditions: Alphacoronavirus 1, CRFK
[11] = tested on: Human immunodeficiency virus 2; test: Antiviral activity against HIV2 ROD infected in human MT4 cells assessed as protection from virus-induced cytopathogenicity after 5 days by MTT assay; assay type: functional, organism-based; conditions: Human immunodeficiency virus 2, ISOLATE ROD, MT4, 120 h
In short: (§3)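 MT-4 cells at 3 × 10^4 per well were infected with HIV (IIIB or ROD) at 50% cell culture infective doses. Graded compound concentrations were added immediately after infection. Plates were incubated for 5 days at 37 °C and viable cells were counted by MTT.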

[12] = tested on: Vesicular stomatitis virus; test: Antiviral activity against VSV infected in human HeLa cells assessed as protection from virus-induced cytopathogenicity after 1 to 2 days by MTT assay; assay type: functional, organism-based
Human alphaherpesvirus 1 [13] = test: Antiviral activity against acyclovir-sensitive Herpes simplex virus 1 KOS infected in HEL cells assessed as protection from virus-induced cytopathogenicity after 2 to 3 days by MTT assay; assay type: functional, organism-based; conditions: Human alphaherpesvirus 1, KOS
Influenza B virus = test: Antiviral activity against Influenza B virus infected in MDCK cells assessed as protection from virus-induced cytopathogenicity after 6 to 7 days by MTT assay; assay type: functional, organism-based
Vero [14] = test: Cytotoxicity against Human coxsackievirus B4 infected african green monkey Vero cells by trypan blue exclusion method; assay type: cell-based; conditions: chlorocebus sabaeus, vero; in short: as §2
Vero [15] = test: Cytotoxicity against Reovirus 1 infected african green monkey Vero cells by trypan blue exclusion method; assay type: cell-based; conditions: chlorocebus sabaeus, vero; in short: as §2
MDCK [16] = test: Cytotoxicity against Influenza A virus subtype H3N2 infected MDCK cells by trypan blue exclusion method; assay type: cell-based, Canis lupus familiaris; conditions: dog
HeLa [17] = test: Cytotoxicity against Human coxsackievirus B4 infected human HeLa cells by trypan blue exclusion method; assay type: cell-based; conditions: hela; in short: as §2
Coxsackievirus B4 [18] = test: Antiviral activity against Human coxsackievirus B4 infected in african green monkey Vero cells assessed as protection from virus-induced cytopathogenicity after 2 days by MTT assay; assay type: functional, organism-based; conditions: Enterovirus B, 48 h
[19] = tested on: Respiratory syncytial virus; test: Antiviral activity against Respiratory syncytial virus infected in human HeLa cells assessed as protection from virus-induced cytopathogenicity after 4 days by MTT assay; assay type: functional, organism-based; conditions: 96 h
Influenza A virus [20] = test: Antiviral activity against Influenza A virus H3N2 infected in MDCK cells assessed as protection from virus-induced cytopathogenicity after 6 to 7 days by MTT assay; assay type: functional, organism-based
MDCK [21] = test: Cytotoxicity against Influenza B virus infected MDCK cells by trypan blue exclusion method; assay type: cell-based, Canis lupus familiaris; conditions: dog
Human alphaherpesvirus 2 = test: Antiviral activity against Herpes simplex virus 2 G infected in HEL cells assessed as protection from virus-induced cytopathogenicity after 2 to 3 days by MTT assay; assay type: functional, organism-based; conditions: Human alphaherpesvirus 2, strain G
MDCK [22] = test: Cytotoxicity against Influenza A virus subtype H1N1 infected MDCK cells by trypan blue exclusion method; assay type: cell-based, Canis lupus familiaris; conditions: dog
[23] = tested on: Human immunodeficiency virus 1; test: Antiviral activity against HIV1 3B-infected in human MT4 cells assessed as protection from virus-induced cytopathogenicity after 5 days by MTT assay; assay type: functional, organism-based; conditions: Human immunodeficiency virus 1, 3B, MT4, 120 h; in short: as §3
[24] = Cytotoxicity against HIV2 ROD infected human MT4 cells by MTT assay; assay type: cell-based; conditions: MT4 cells infected with HIV-2 ROD
In short: (§4)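 MT-4 cells (3 × 10^4 per well) were cultured in microdilution trays with various concentrations of compound, then incubated 5 days at 37 °C, and viable cell number was read by MTT.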

[25] = tested on: Mammalian orthoreovirus 1; test: Antiviral activity against Reovirus 1 infected in african green monkey Vero cells assessed as protection from virus-induced cytopathogenicity after 6 to 7 days by MTT assay; assay type: functional, organism-based; conditions: Mammalian orthoreovirus 1, Vero
Human alphaherpesvirus 1 [26] = test: Antiviral activity against Herpes simplex virus 1 KOS infected in HEL cells assessed as protection from virus-induced cytopathogenicity after 2 to 3 days by MTT assay; assay type: functional, organism-based; conditions: Human alphaherpesvirus 1, KOS
Vero [27] = test: Cytotoxicity against Sindbis virus infected african green monkey Vero cells by trypan blue exclusion method; assay type: cell-based; conditions: chlorocebus sabaeus, vero; in short: as §2
Coxsackievirus B4 [28] = test: Antiviral activity against Human coxsackievirus B4 infected in human HeLa cells assessed as protection from virus-induced cytopathogenicity after 2 days by MTT assay; assay type: functional, organism-based; conditions: Enterovirus B, 48 h
Influenza A virus [29] = test: Antiviral activity against Influenza A virus H1N1 infected in MDCK cells assessed as protection from virus-induced cytopathogenicity after 6 to 7 days by MTT assay; assay type: functional, organism-based
Punta Toro virus = test: Antiviral activity against Punta Toro virus infected in african green monkey Vero cells assessed as protection from virus-induced cytopathogenicity by MTT assay; assay type: functional, organism-based
Vero [30] = test: Cytotoxicity against PIV 3 infected african green monkey Vero cells by trypan blue exclusion method; assay type: cell-based; conditions: chlorocebus sabaeus, vero; in short: as §2
[31] = Cytotoxicity against HIV1 3B-infected human MT4 cells by MTT assay; assay type: cell-based; conditions: MT4 cells infected with HIV-1 3B; in short: as §4
Human respirovirus 3 = test: Antiviral activity against PIV 3 infected in african green monkey Vero cells assessed as protection from virus-induced cytopathogenicity after 6 to 7 days by MTT assay; assay type: functional, organism-based; conditions: Human respirovirus 3, Vero
Streptococcus viridans = test: Antibacterial activity against Streptococcus viridans after 24 hrs by broth microdilution method; assay type: functional; conditions: Streptococcus viridans, 24 h; read-out: MIC; in short: as §1
Vero [32] = test: Cytotoxicity against Punta Toro virus infected african green monkey Vero cells by trypan blue exclusion method; assay type: cell-based; conditions: chlorocebus sabaeus, vero; in short: as §2

Row | SMILES | MIC (Proteus mirabilis) [µM] | CC50 (HEL [1]) [nM] | CC50 (HEL [2]) [nM] | CC50 (HEL [3]) [nM] | EC50 [4] [nM] | CC50 (HEL [5]) [nM] | CC50 (HEL [6]) [nM] | CC50 (HeLa [7]) [nM] | CC50 (HeLa [8]) [nM] | EC50 (Sindbis virus) [nM] | EC50 [12] [nM] | CC50 (Vero [14]) [nM] | CC50 (Vero [15]) [nM] | CC50 (HeLa [17]) [nM] | EC50 (Coxsackievirus B4 [18]) [nM] | EC50 [19] [nM] | EC50 [25] [nM] | CC50 (Vero [27]) [nM] | EC50 (Punta Toro virus) [nM] | CC50 (Vero [30]) [nM] | further results
1 | CCCCCCCCCCCCCCCC(=O)Oc1ccc(/C=C/C(=O)CC(=O)/C=C/c2ccc(OC(=O)CCCCCCCCCCCCCCC)c(OC)c2)cc1OC | 0.53 (≈ 0.448 µg/mL) |  |  |  |  |  |  |  |  |  |  |  |  |  |  |  |  |  |  |  | MIC (Klebsiella pneumoniae): 0.53 µM (≈ 0.448 µg/mL); MIC (Escherichia coli): 0.53 µM (≈ 0.448 µg/mL)
2 | O=c1[nH]c(=O)n([C@H]2C[C@H](O)[C@@H](CO)O2)cc1/C=C/Br [BRIVUDINE] |  | > 250000 | > 250000 | > 250000 | > 250000 | > 250000 | > 250000 |  |  |  |  |  |  |  |  |  |  |  |  |  | 
3 | COc1cc(/C=C/C(=O)C(CCOC(=O)CCC(NC(=O)c2ccc(NCc3cnc4nc(N)[nH]c(=O)c4n3)cc2)C(=O)O)C(=O)/C=C/c2ccc(O)c(OC)c2)ccc1O (configuration not stated) | 0.09 (≈ 0.0752 µg/mL) | > 11 | > 11 | > 11 | > 11 | > 11 | > 11 | > 11 | > 11 | > 11 | > 11 | > 11 | > 11 | > 11 | > 11 | > 11 | > 11 | > 11 | > 11 | > 11 | EC50 (Felid alphaherpesvirus 1): > 11 nM; CC50 [9]: > 11 nM; CC50 [10]: > 11 nM; EC50 (Feline coronavirus): > 11 nM; IC50 [11]: 65 nM; EC50 (Human alphaherpesvirus 1 [13]): > 11 nM; EC50 (Influenza B virus): > 11 nM; CC50 (MDCK [16]): > 11 nM; EC50 (Influenza A virus [20]): > 11 nM; CC50 (MDCK [21]): > 11 nM; EC50 (Human alphaherpesvirus 2): > 11 nM; CC50 (MDCK [22]): > 11 nM; IC50 [23]: 63 nM; CC50 [24]: > 65 nM; EC50 (Human alphaherpesvirus 1 [26]): > 11 nM; EC50 (Coxsackievirus B4 [28]): > 11 nM; EC50 (Influenza A virus [29]): > 11 nM; CC50 [31]: > 63 nM; EC50 (Human respirovirus 3): > 11 nM
4 | COc1cc(/C=C/C(=O)CC(=O)/C=C/c2ccc(OC(=O)CCC(NC(=O)c3ccc(NCc4cnc5nc(N)[nH]c(=O)c5n4)cc3)C(=O)O)c(OC)c2)ccc1OC(=O)CCC(NC(=O)c1ccc(NCc2cnc3nc(N)[nH]c(=O)c3n2)cc1)C(=O)O (configuration not stated) | 0.54 (≈ 0.656 µg/mL) | > 82 | > 82 | > 82 | > 82 | > 82 | > 82 | > 82 | > 82 | > 82 | > 82 | > 82 | > 82 | > 82 | > 82 | > 82 | > 82 | > 82 | > 82 | > 82 | EC50 (Felid alphaherpesvirus 1): > 30 nM; MIC (Streptococcus viridans): 0.27 µM (≈ 0.328 µg/mL); CC50 [9]: 11 nM; EC50 (Feline coronavirus): > 30 nM; IC50 [11]: 46 nM; EC50 (Human alphaherpesvirus 1 [13]): > 82 nM; EC50 (Influenza B virus): > 82 nM; MIC (Klebsiella pneumoniae): 0.27 µM (≈ 0.328 µg/mL); EC50 (Influenza A virus [20]): > 82 nM; CC50 (MDCK [21]): 82 nM; EC50 (Human alphaherpesvirus 2): > 82 nM; IC50 [23]: 36 nM; CC50 [24]: > 46 nM; EC50 (Human alphaherpesvirus 1 [26]): > 82 nM; EC50 (Coxsackievirus B4 [28]): > 82 nM; MIC (Escherichia coli): 0.27 µM (≈ 0.328 µg/mL); EC50 (Influenza A virus [29]): > 82 nM; CC50 [31]: > 36 nM; EC50 (Human respirovirus 3): > 82 nM
5 | Nc1ncnc2c1ncn2C[C@H](O)CO [(S)-DHPA] |  |  |  |  |  |  |  | > 250000 | > 250000 | > 250000 | 146000 | > 250000 | > 250000 | > 250000 | > 250000 | 146000 | > 250000 | > 250000 | > 250000 | > 250000 | CC50 (Vero [32]): > 250000 nM; EC50 (Human respirovirus 3): > 250000 nM

Source: ChEMBL document CHEMBL1154855 (Eur J Med Chem, 2010)
